According to ChEMBL document CHEMBL4706654, “Novel cyanothiouracil and cyanothiocytosine derivatives as concentration-dependent selective inhibitors of U87MG glioblastomas: Adenosine receptor binding and potent PDE4 inhibition” (Eur J Med Chem, 2021):

Assays:
U-87 MG [1] = test: Antiproliferative activity against human U-87 MG cells assessed as reduction in cell viability measured after 24 to 48 hrs by MTT assay; format: functional, cell-based, U-87MG ATCC
Method in brief: (§1)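 Cells seeded per well 24 h before treatment: HEK293 at 5.10^4, MCF7 at 4.10^4, U87MG at 10^5. Compounds were dissolved in DMSO (less than 1%) and diluted in DMEM, then incubated 24 and 48 h. Cells were washed with D-PBS and given MTT (from a 5 mg/mL stock) for 4 h, dissolved in DMSO, read at 540 nm. % viability = sample/control absorbance ×100. At least three independent experiments.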

U-87 MG [2] = test: Antiproliferative activity against human U-87 MG cells assessed as cell viability at 5 uM measured after 24 to 48 hrs by MTT assay relative to control; format: functional, U-87MG ATCC; details: time 24-48 hrs, read-out: Activity; method in brief: as §1
[3] = Cytotoxicity against HEK293 cells assessed as cell viability at 100 uM measured after 24 to 48 hrs by MTT assay relative to control; format: cell-based; details: human, HEK293 cells, time 24-48 hrs, read-out: Activity; method in brief: as §1
U-87 MG [4] = test: Antiproliferative activity against human U-87 MG cells assessed as cell viability at 100 uM measured after 24 to 48 hrs by MTT assay relative to control; format: functional, U-87MG ATCC; details: time 24-48 hrs, read-out: Activity; method in brief: as §1
U-87 MG [5] = test: Antiproliferative activity against human U-87 MG cells assessed as cell viability at 50 uM measured after 24 to 48 hrs by MTT assay relative to control; format: functional, U-87MG ATCC; details: time 24-48 hrs, read-out: Activity; method in brief: as §1
U-87 MG [6] = test: Antiproliferative activity against human U-87 MG cells assessed as cell viability at 10 uM measured after 24 to 48 hrs by MTT assay relative to control; format: functional, U-87MG ATCC; details: time 24-48 hrs, read-out: Activity; method in brief: as §1
HEK293 = test: Cytotoxicity against HEK293 cells assessed as reduction in cell viability measured after 24 to 48 hrs by MTT assay; format: cell-based; details: Homo sapiens; method in brief: as §1
[7] = molecular target: 3',5'-cyclic-AMP phosphodiesterase 4B (Homo sapiens, UniProt Q07343); test: Inhibition of recombinant human PDE4B using […] as substrate measured after 90 mins by colorimetric assay
Method in brief: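 Recombinant human PDE4 was incubated with 0.5 μM 5′-cGMP plus 5′-nucleotidase for 90 min at 30°C. The reaction was stopped with termination buffer for 20 min at room temperature, and released phosphate was read at OD 620 nm. IC50 was determined from 6 inhibitor concentrations. Compound stocks were in DMSO (less than 1%), with at least triplicate runs, mean ± SD.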

Chain of 3',5'-cyclic-AMP phosphodiesterase 4B (Q07343 whole entry): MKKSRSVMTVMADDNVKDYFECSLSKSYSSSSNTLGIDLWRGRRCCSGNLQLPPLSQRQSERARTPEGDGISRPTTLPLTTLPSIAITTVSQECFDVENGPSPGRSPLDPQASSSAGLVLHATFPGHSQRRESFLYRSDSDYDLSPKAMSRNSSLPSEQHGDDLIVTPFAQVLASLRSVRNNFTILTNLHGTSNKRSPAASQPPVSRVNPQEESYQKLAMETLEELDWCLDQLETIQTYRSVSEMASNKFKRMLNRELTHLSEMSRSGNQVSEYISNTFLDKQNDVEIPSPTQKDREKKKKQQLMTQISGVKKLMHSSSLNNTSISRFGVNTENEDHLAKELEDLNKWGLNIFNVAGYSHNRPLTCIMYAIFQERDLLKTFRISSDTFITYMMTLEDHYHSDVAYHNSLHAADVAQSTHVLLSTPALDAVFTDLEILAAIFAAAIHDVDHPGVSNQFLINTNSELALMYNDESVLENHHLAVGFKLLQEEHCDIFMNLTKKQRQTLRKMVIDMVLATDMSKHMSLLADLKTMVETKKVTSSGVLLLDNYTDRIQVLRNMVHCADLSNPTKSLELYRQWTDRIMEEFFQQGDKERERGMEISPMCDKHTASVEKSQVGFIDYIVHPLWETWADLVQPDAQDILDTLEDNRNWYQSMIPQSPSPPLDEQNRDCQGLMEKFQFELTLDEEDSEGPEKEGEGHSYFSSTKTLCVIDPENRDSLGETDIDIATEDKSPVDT

IC50 (U-87 MG [1])	IC50 [7]	Compound	viability at 5 µM (U-87 MG [2])	viability at 100 µM [3]	viability at 100 µM (U-87 MG [4])	viability at 50 µM (U-87 MG [5])	viability at 10 µM (U-87 MG [6])	IC50 (HEK293)
27.6 µM	–	Cc1nc(-c2ccc(Cl)cc2)sc1C(=O)CSc1nc(-c2ccccc2)c(C#N)c(=O)[nH]1	88.9%	> 50%	11.4%	41.6%	83.1%	–
57.2 µM	–	COc1ccc(-c2nc(C)c(C(=O)CSc3nc(-c4ccccc4)c(C#N)c(=O)[nH]3)s2)cc1	99%	> 50%	10.9%	72.5%	90.9%	–
53 µM	–	Cc1nc(-c2ccc(Cl)cc2)sc1C(=O)CSc1nc(-c2ccc(Cl)cc2)c(C#N)c(=O)[nH]1	99%	–	12.8%	60%	98.4%	75.1 µM
68.5 µM	–	COc1ccc(-c2nc(C)c(C(=O)CSc3nc(-c4ccc(Cl)c(Cl)c4)c(C#N)c(=O)[nH]3)s2)cc1	101%	–	31.1%	78.4%	88.6%	45.6 µM
33.7 µM	–	Cc1nc(-c2ccccc2)sc1C(=O)CSc1nc(-c2ccc3c(c2)OCO3)c(C#N)c(=O)[nH]1	93.4%	> 50%	18.7%	42.6%	84.2%	–
65.3 µM	–	COc1ccc(-c2nc(C)c(C(=O)CSc3nc(-c4ccc5c(c4)OCO5)c(C#N)c(=O)[nH]3)s2)cc1	100%	> 50%	22.9%	83.2%	88.3%	–
56.6 µM	–	Cc1nc(-c2ccccc2)sc1C(=O)CSc1nc(-c2ccccc2)c(C#N)c(=O)[nH]1	92.1%	–	9.23%	77.5%	87.5%	93.5 µM
–	14.3 µM	CC(C)Cn1c(=O)n(C)c(=O)c2[nH]cnc21 [ISOBUTYLMETHYLXANTHINE]	–	–	–	–	–	–
55.5 µM	–	Cc1nc(-c2ccc(Cl)cc2)sc1C(=O)CSc1nc(-c2ccc3c(c2)OCO3)c(C#N)c(=O)[nH]1	101%	–	9.91%	68.3%	95%	81.4 µM

The remaining lines, values behind:

Compound	IC50 (U-87 MG [1])	IC50 [7]	viability at 5 µM (U-87 MG [2])	viability at 100 µM [3]	viability at 100 µM (U-87 MG [4])	viability at 50 µM (U-87 MG [5])	viability at 10 µM (U-87 MG [6])	IC50 (HEK293)
COc1ccc(-c2nc(C)c(C(=O)CSc3nc(-c4ccc(OC)cc4)c(C#N)c(=O)[nH]3)s2)cc1	25.3 µM	–	97%	> 50%	11.5%	32.6%	80.3%	–
COc1ccc(-c2nc(C)c(C(=O)CSc3nc(-c4ccc(Cl)cc4)c(C#N)c(=O)[nH]3)s2)cc1	45.9 µM	–	102%	–	2.85%	48%	92.7%	63 µM
Cc1nc(-c2ccccc2)sc1C(=O)CSc1nc(-c2cccc(Cl)c2)c(C#N)c(=O)[nH]1	28.2 µM	–	86.9%	> 50%	10%	50.6%	83.7%	–
COc1cccc(-c2nc(SCC(=O)c3sc(-c4ccc(Cl)cc4)nc3C)[nH]c(=O)c2C#N)c1	41 µM	–	96.6%	–	8.54%	47.6%	89.7%	77.9 µM
Cc1nc(-c2ccccc2)sc1C(=O)CSc1nc(-c2ccc(Cl)c(Cl)c2)c(C#N)c(=O)[nH]1	65 µM	–	98.6%	–	24.4%	75.3%	92.5%	85.1 µM
COc1ccc(-c2nc(C)c(C(=O)CSc3nc(-c4cccc(Cl)c4)c(C#N)c(=O)[nH]3)s2)cc1	78.9 µM	–	95.7%	> 50%	40.6%	83.4%	90.6%	–
COc1ccc(-c2nc(SCC(=O)c3sc(-c4ccccc4)nc3C)[nH]c(=O)c2C#N)cc1	48.4 µM	–	97.3%	–	1.08%	52.1%	90.4%	76.2 µM
COc1ccc(-c2nc(SCC(=O)c3sc(-c4ccc(Cl)cc4)nc3C)[nH]c(=O)c2C#N)cc1OC	38.6 µM	–	93.4%	> 50%	18.7%	59.8%	83.3%	–
COc1cccc(-c2nc(SCC(=O)c3sc(-c4ccccc4)nc3C)[nH]c(=O)c2C#N)c1	59.7 µM	–	99%	–	21.8%	80.3%	90.2%	90.2 µM
Cc1nc(-c2ccc(Cl)cc2)sc1C(=O)CSc1nc(-c2ccc(Cl)c(Cl)c2)c(C#N)c(=O)[nH]1	83.9 µM	–	101%	–	36.5%	93.9%	97.1%	46.9 µM
COc1ccc(-c2nc(C)c(C(=O)CSc3nc(-c4cccc(OC)c4)c(C#N)c(=O)[nH]3)s2)cc1	15.3 µM	–	71.3%	–	12.4%	43.2%	66.7%	95.4 µM
Cc1nc(-c2ccccc2)sc1C(=O)CSc1nc(-c2ccc(Cl)cc2)c(C#N)c(=O)[nH]1	43.4 µM	–	90.9%	> 50%	22.5%	63.4%	85.2%	–
COc1ccc(-c2nc(SCC(=O)c3sc(-c4ccc(Cl)cc4)nc3C)[nH]c(=O)c2C#N)cc1	35.5 µM	–	92.1%	> 50%	16.6%	46.3%	88.3%	–
Cc1nc(-c2ccc(Cl)cc2)sc1C(=O)CSc1nc(-c2cccc(Cl)c2)c(C#N)c(=O)[nH]1	40.1 µM	–	80.2%	–	12.5%	52.6%	95.2%	30.1 µM
